Measured values as given in article PMC6571994 (The Journal of General Physiology, 2019).
“Also recorded” adds a separate entry of the source. Where two headings read alike, the source gives them in different places.

How the values were obtained:
purified iNicSnFR3a [1] = experiment: Fluorescence dose–response relations of purified iNicSnFR3a; format: biochemical; details: for ΔFmax/F0: excitation 485 nm, 3× PBS, 25°C; for sensitivity of iNicSnFR3a and iNicSnFR3b to other α4β2 agonists: unpublished data
iNicSnFR3a = experiment: Stopped-flow kinetics of ligand binding to iNicSnFR3a
purified iNicSnFR3a [2] = experiment: Isothermal titration calorimetry with purified iNicSnFR3a; format: binding; details: PBS, 25°C
In short: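 Calorimetric titration: 100 µM protein in the cell titrated with 1 mM test ligand in PBS at 25°C. Binding isotherm yields equilibrium dissociation constant and stoichiometry (moles ligand per mole protein).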

[3] = tested on: iNicSnFR3a_PM expressed in HeLa cells; experiment: Time-resolved fluorescence, iNicSnFR3a_PM in transfected HeLa cells; format: cell-based, human; details: Fig. 5 E; normalized to nicotine (100 µM)
[4] = tested on: iNicSnFR3a_ER expressed in HeLa cells; experiment: Time-resolved fluorescence, iNicSnFR3a_ER in transfected HeLa cells; format: cell-based, human; details: Fig. 5 E; normalized to nicotine (100 µM)
[5] = tested on: iNicSnFR3 biosensors targeted to the ER; format: cell-based
iNicSnFR1 = details: read-out: apparent nicotine EC50
[6] = tested on: iNiSnFR3a_Y357A_PM in HeLa cells; details: concentrations ≤300 µM
[7] = tested on: AAV_iNicSnFR3b_ER in cultured mouse hippocampal neurons
[8] = tested on: iNicSnFR3a_ER in human dopaminergic neurons
[9] = tested on: _ER constructs in HeLa cells and hippocampal neurons; details: applied [nicotine] ≤ 5 µM; mean ± SEM, n = 8 cells
[10] = tested on: _PM constructs in HeLa cells and hippocampal neurons; details: applied [nicotine] ≤ 5 µM; mean ± SEM, n = 8 cells
[11] = cited from earlier work; for pKa: no reference printed; for logD7.4: ref Smith et al., 2012
[12] = cited from earlier work
[13] = tested on: T. sp X513 OpuBC homologue; experiment: Isothermal titration calorimetry with purified PBPs; format: binding, Thermoanaerobacter sp X513
[14] = tested on: AAV2/1.syn1.iNicSnFR3b_ER in cultured hippocampal neurons; experiment: Time-resolved fluorescence, iNicSnFR3b_ER in cultured hippocampal neurons; format: cell-based, mouse; details: compared with nicotine responses and with varenicline responses on the PM
[15] = tested on: iNicSnFR3a and iNicSnFR3b in HeLa cells and neurons; format: cell-based
α4β2 nAChRs [16] = details: ref Turner et al., 2011; Marks et al., 2015; Govind et al., 2017; cited from earlier work
α4β2 nAChRs [17] = details: cited from earlier work
α7 nAChRs = details: cited from earlier work
[18] = ref Coe et al., 2005, Mihalak et al., 2006

With `CN1CCC[C@H]1c1cccnc1` [nicotine, (—)–Nicotine] the “decrease in EC50 as the pH is increased from 6.0 to 9.0” value (purified iNicSnFR3a [1]; Fig. 3 I) was about 20 fold, the “EC50 for nicotine relative to EC50 for N’MeNic” value (purified iNicSnFR3a [1]; pH 6.0 to 9.0, Fig. 3 I) was 1.25- to 2 fold and the ΔFmax/F0 (purified iNicSnFR3a [1]; pH 7.5) was 14.5. For the same molecule, the ΔFmax/F0 (purified iNicSnFR3a [1]; pH 9.0) was 3.5, the “koff-ext (extrapolation to zero [nicotine])” value (iNicSnFR3a; 25°C, PBS) was 2.0 s⁻¹ and the Kd (iNicSnFR3a; read-out: equilibrium-binding constant Kd = koff/kon, stopped-flow) was 29 µM. The Kd (purified iNicSnFR3a [2]) was 10 ± 2.5 µM, the fluorescence increases [3] was “comparable fluorescence increases” and the fluorescence increases [4] was “only nicotine evoked fluorescence increases”. For the same molecule, the “[nicotine] in the ER versus the extracellular value” [5] was “within twofold; also recorded: less than twofold”, the “time for nicotine to leave the ER after removal from the extracellular solution” value [5] was at most 10 s and the EC50 (iNicSnFR1) was 250 µM. The “nicotine-induced ΔF” value [6] was “no detectable nicotine-induced ΔF”, the diffusion constant [7] was about 1 µm^2/ms and the “time scale of complete response” value ([7]; cell in ROI 3, ∼150 µm from the pipette tip) was about 10 s. The “time of fluorescence increase” value ([7]; cell within 10 µm of the pipette tip) was under 1 s, the “maximum ΔF/F0” value [8] was 3–4 and the “slope [ΔF/F0]/[nicotine]” value ([8]; [nicotine] ≤ 5 µM, Fig. 6 F inset) was 0.087 µM⁻¹. For the same molecule, the EC50 ([8]; read-out: [nicotine] giving half-ΔFmax/F0) was about 20 µM, the “[ΔF/F0]/[nicotine]” value [9] was 0.075 ± 0.019 µM⁻¹ and the “[ΔF/F0]/[nicotine]” value [10] was 0.063 ± 0.13 µM⁻¹. For the same molecule, the pKa [11] was 7.5–8, the pKa ([11]; listed as Nicotine) was 7.5–8.1 and the logD7.4 [11] was −0.04. The half-time of metabolism ([12]; in humans, ref Benowitz et al., 1991) was about 20 min and the “peak [nicotine] in the plasma and brain of a smoker” value ([12]; ref Benowitz et al., 1991, Rollema et al., 2010) was about 1 µM.
For `O=c1cccc2n1C[C@@H]1CNC[C@H]2C1` [cytisine], the “sensitivity of iNicSnFR3a and iNicSnFR3b to other α4β2 agonists” value (from here on “sensitivity of iNicSnFR3a and iNicSnFR3b”) (purified iNicSnFR3a [1]) was “less sensitive”.
In the case of `c1cnc2c(c1)O[C@H]1CCN3CC[C@@]1(C2)C3` [dianicline], the “sensitivity of iNicSnFR3a and iNicSnFR3b” value (purified iNicSnFR3a [1]) is reported as “less sensitive”.
In the case of `c1cncc(OC[C@@H]2CCN2)c1` [A-85380], the “sensitivity of iNicSnFR3a and iNicSnFR3b” value (purified iNicSnFR3a [1]) is reported as “less sensitive”.
For `C[N+](C)(C)CCO` [choline], the “EC50 for choline relative to nicotine” value (purified iNicSnFR3a [1]; Fig. 2 C) was “more than fourfold greater” and the “binding to the purified protein” value [13] was “bind to this protein”.
For `CN1C(=O)CC[C@H]1c1cccnc1` [cotinine], the ΔF (purified iNicSnFR3a [1]; Fig. 2 C) was “near-zero ΔF values”.
With `C[N+](C)(C)CC(=O)O` [betaine] the “binding to the purified protein” value [13] was “bind to this protein”.
In the case of `c1cnc2cc3c(cc2n1)[C@@H]1CNC[C@H]3C1` [varenicline], the “agonist character for iNicSnFR3 fluorescence” value (purified iNicSnFR3a [1]) is reported as “highly potent full agonist”, the “varenicline EC50 relative to nicotine” value (purified iNicSnFR3a [1]; purified iNicSnFR3a) is reported as “approximately sixfold less” and the “inferred Kd relative to nicotine” value (iNicSnFR3a; stopped-flow) is reported as “approximately threefold less”. The Kd (purified iNicSnFR3a [2]) was 3.5 µM, the “growth and decay phases of the ER varenicline-induced fluorescence” value [14] was “clearly slower” and the “time for varenicline to leave the ER after leaving the external solution” value ([5]; clinically relevant sub-µM concentrations) was “at most 60 s”. The EC50 [15] was 1 to 4 µM, the pKa [11] was 9.5–10 and the logD7.4 [11] was −1.27. For the same molecule, the half-life ([12]; human plasma, ref Faessel et al., 2006) was about 24 h, the “effect of exposure on α4β2 nAChRs” value (α4β2 nAChRs [16]) was “up-regulates” and the agonist type (α4β2 nAChRs [17]; no reference printed) was “partial agonist”. The “potency relative to ACh” value (α4β2 nAChRs [17]; [18]) was “more potent than ACh”, the agonist type (α7 nAChRs; no reference printed) was “full agonist” and the “potency relative to ACh” value (α7 nAChRs; [18]) was “more potent than ACh”.
For `CC(=O)OCC[N+](C)(C)C` [ACh, acetylcholine], the “binding to the purified protein” value [13] was “bind to this protein”, the fluorescence increases [3] was “comparable fluorescence increases” and the fluorescence increases [4] was “only nicotine evoked fluorescence increases”.
